# Assay outcomes: PubChem BioAssay, The Scripps Research Institute Molecular Screening Center
# PLC-beta3 inh = PLC-beta3 (human) inhibition, primary screen; Q01970; Purified PLC-beta3, fluorogenic substrate, fluorescence; 370,000 compounds, 0.18% hits; inhibition, % at 12.2 µM; in the data active means inhibition above about 11%
# ADAM17 inh = ADAM17 inhibition, QFRET primary screen | P78536 | recombinant ADAM17, EDANS/DABCYL FRET peptide cleavage | inhibition, % at 6.95 µM | 370,000 compounds, 0.83% hits;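 active means inhibition above the mean of compounds lying between control limits plus 3 SD, set per campaign, cut at about 8.5% in these data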
# DDE Tn7 FP inh = inhibitors of Tn7 peptide binding to human fibrin DD(E); P02675; FP displacement of FITC-Tn7 peptide from fibrin DD(E); 0% = median of compound wells per plate; inhibition, % at 8.3 µM; 370,000 compounds, 0.13% hits; AID 720508;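 active means inhibition above the mean of compounds falling within the control limits plus 3 SD of them, cut at about 14% in these data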
#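 Test system: human clot-derived fibrin DD(E) complex / Quantity: 2 µM final DD(E) protein / Incubation: 10 min plus 3 h, room temperature / Measured by: fluorescence polarization / Benchmarks: high control of 10 µM Aha-Tn7 peptide / Replicates: singlicate testing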
# PLC-gamma1 inh = inhibitors of human phospholipase C gamma1; P19174; purified PLC-gamma1, fluorogenic substrate, fluorescence; inhibition, % at 12.2 µM; 370,000 compounds, 0.84% hits; in the data active means inhibition above about 9.5%
# ADAM10 inh = ADAM10 inhibition, QFRET primary screen; inhibition, % at 7 µM; AID 720582; recombinant ADAM10, EDANS/DABCYL FRET peptide cleavage, 3 h; 370,000 compounds, 0.62% hits;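 active means inhibition above a per-campaign cutoff equal to the mean of compounds falling between control-based bounds plus 3 SD, cut at about 20% in these data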
# Target sequence (O14672 214-748 limits assumed): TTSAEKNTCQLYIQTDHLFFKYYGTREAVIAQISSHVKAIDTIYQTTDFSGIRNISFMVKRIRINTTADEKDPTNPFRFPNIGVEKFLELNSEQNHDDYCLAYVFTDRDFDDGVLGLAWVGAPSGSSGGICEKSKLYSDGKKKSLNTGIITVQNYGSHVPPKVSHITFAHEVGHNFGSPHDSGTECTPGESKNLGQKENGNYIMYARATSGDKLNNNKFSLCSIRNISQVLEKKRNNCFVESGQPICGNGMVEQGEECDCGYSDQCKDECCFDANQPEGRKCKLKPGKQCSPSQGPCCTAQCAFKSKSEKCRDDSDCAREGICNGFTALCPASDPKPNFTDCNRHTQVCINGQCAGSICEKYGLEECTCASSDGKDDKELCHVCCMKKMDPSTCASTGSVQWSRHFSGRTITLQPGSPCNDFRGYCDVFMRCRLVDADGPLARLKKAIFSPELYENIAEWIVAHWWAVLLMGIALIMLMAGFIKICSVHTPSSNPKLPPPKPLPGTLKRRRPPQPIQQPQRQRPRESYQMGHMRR
# Tn6 DDE FP = disrupts Tn6 cyclic peptide binding to fibrin D-Dimer-E complex; inhibition, % at 8.3 µM; Fibrin DD(E) TRITC-Tn6 fluorescence polarization displacement; 370,000 compounds, 0.21% hits;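 active means inhibition above a per-campaign cutoff: mean of compounds within control limits plus 3 SD, cut at about 15% in these data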
# Hits are given with their value; . = inactive; ! = repeats disagree. A selection: hits, their analogues and other compounds. The true share with any hit is near 2.3%.
SMILES,PLC-beta3 inh,ADAM17 inh,DDE Tn7 FP inh,PLC-gamma1 inh,ADAM10 inh,Tn6 DDE FP
O=C1C2C(C(=O)N1/N=C/c1cc([N+](=O)[O-])c(O)cc1O)C1C=CC2C12CC2 (centres undefined),.,.,.,29,.,.
CCc1cccc(CC)c1NC(=O)C1SC(=Nc2ccccc2C)C(c2nc3ccccc3s2)=C1N (centres undefined),.,.,.,.,22,.
C=CC[C@@H](CC(=O)N[C@H](CO)Cc1ccccc1)C(=O)N[C@H](COC(=O)[C@H](CC=C)CC(=O)OC(C)(C)C)Cc1c[nH]c2ccccc12,.,17,.,10,29,.
COC(=O)[C@]1(CNC(C)=O)CC(=O)N(C)[C@@H]1c1ccccc1,.,.,.,.,.,.
COc1cc2c(=O)n(Cc3ccccc3)c(=O)n(CC(=O)NCCc3ccccc3)c2cc1OC,.,.,.,9.5,.,.
Cc1cc(C)cc(NC(=O)O[C@@H]2CC[C@@]34CCCN3C(=O)CCC[C@H]4C2)c1,.,.,.,.,.,.
Cc1ccccc1NC(=O)CCCNC(=O)c1ccc(Cl)cc1,.,.,.,.,.,.
COCCCNC(=O)C[C@H]1C[C@@]2(C(=O)OC)C(=C[C@H](C(C)(C)C)O[C@@H]2C)N(Cc2cccc3ccccc23)C1=O,.,.,.,.,.,.
CCOc1cccc(CNc2ccc(O)cc2)c1OCc1ccccc1Cl,.,.,.,.,.,16
Cc1ccccc1-c1nn[nH]n1,.,.,.,.,.,.
O=C(COCc1ccccc1)N1CC[C@H]2[C@H](CCCN2Cc2cc(F)cc(F)c2)C1,.,.,.,.,.,.
CC(=O)Nc1nc2ccccc2n1CCN(C)C,13,.,.,.,.,.
O=C(COC(=O)c1ccc(Sc2ncn[nH]2)c([N+](=O)[O-])c1)Nc1ccc(Cl)cc1,.,.,.,.,.,.
COC(=O)c1cc(-c2cccs2)c(=O)n2c1CCC2,.,.,.,.,.,.
COc1cccc(C(NC(C)=O)c2ccc3cccnc3c2O)c1 (centres undefined),.,.,.,.,.,.
C#CCNC(=O)C[C@H]1C[C@@]2(C(=O)OC)C(=C[C@H](C(C)(C)C)O[C@@H]2C)N(Cc2cccc3ccccc23)C1=O,.,.,.,.,.,.
O=C(Nc1cccc(C(=O)O)c1)/C(=C/c1cccc([N+](=O)[O-])c1)NC(=O)c1cccc(Br)c1,.,.,.,.,.,.
O=C(NCc1ccccc1)C1c2ccccc2Oc2ccccc21,.,.,.,.,.,.
C=CCN1C(=O)[C@H](CC(=O)NCc2cccs2)[C@@]2(C(=O)OCC)CCCC=C12,.,.,.,.,.,.
CC(C)(C)c1ccc(S(=O)(=O)N(CCCN2CCOCC2)Cc2cccs2)cc1,.,.,.,10!,.,.
Oc1ccccc1-c1cc(-c2ccccc2)n[nH]1,.,.,.,.,.,.
CC(=O)Oc1ccc(/C=C2/C(=O)N(c3ccccc3)N=C2C)cc1,.,.,.,31,.,.
COCCn1c(SCC(=O)Nc2ccccc2)nc2c1c(=O)[nH]c(=O)n2C,.,.,.,9.8,.,.
CCCC[C@H]1C2CC(OC(=O)Nc3ccccc3)C(C2)[C@H]2CCCCN21 (some centres undefined),.,.,.,.,.,.
CN(C)c1ccccc1-c1cc(NC=O)c2ncc(-c3cccc(C(F)(F)F)c3)n2c1,.,.,.,.,.,34
SMILES,PLC-beta3 inh,ADAM17 inh,DDE Tn7 FP inh,PLC-gamma1 inh,ADAM10 inh,Tn6 DDE FP
O=C(Nc1nc(-c2cccs2)cs1)c1cccc(S(=O)(=O)N2CCCCC2)c1,.,16,.,.,38,.
COC(=O)CCC/C=C1/SCC(NC(=O)c2ccccc2)C1=O (centres undefined),.,12,.,.,.,.
O=C(CCl)Nc1cccc(S(=O)(=O)N2CCCCCC2)c1,.,.,.,.,.,.
C=CCNC(=O)c1ccccc1NC(=O)c1ccc(Cl)c(S(=O)(=O)Nc2ccccc2)c1,.,.,.,.,27,.
O=C(CN1C(=O)/C(=C\c2ccco2)SC1=S)Nc1ccc(O)cc1C(=O)O,.,.,.,33,.,.
CCC(=O)N1CCc2cc(Br)c(S(=O)(=O)N3CCC(C(=O)NC(C)(C)C)CC3)cc21,.,.,.,.,.,.
COc1ccccc1NC(=O)CSc1nc(O)cc(=O)n1-c1ccccc1OC,.,.,.,.,21,.
